Screening results: PubChem, several laboratories
Jurkat NFkB inh: lowers PMA/ionomycin-induced NF-kB signal in Jurkat cells | PMA/ionomycin-induced NF-kB luciferase reporter, luminescence | inhibition, % at 4 µM | 330,000 tested, 0.53% active | AID 435003; in the data active = inhibition above about 50%
XBP1 UPR activ: activators of adaptive arm of unfolded protein response (XBP1); CHO-XBP1 luciferase reporter, IRE1-XBP1 UPR activation, luminescence; percent of tunicamycin response, DMSO as zero; activation, % at 20 µM; 330,000 tested, 0.33% active; AID 463104;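 active = versus positive control, 20 µM dose yields 30% or more activation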;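 note: 100% = tunicamycin at 10 µg/mL and 0% = DMSO only wells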
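Assay system: IRE1-XBP1 luciferase reporter CHO line. Input: 1000 cells/well. Buffer or medium: F12 with 10% serum. Doses: 20 µM, 1% DMSO. Times: overnight seeding at 37 °C, 6 h compound treatment at 37 °C. Technique: Steady-Glo luciferase glow luminescence, 10 min after reagent addition.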
697 NFkB inh: lowers PMA/ionomycin-induced NF-kB signal in 697 B cells. 330,000 tested, 0.33% active. 697 B-cell NF-kB luciferase reporter, 16 h. AID 435022. inhibition, % at 4 µM; in the data active = inhibition above about 35%
CHOP inh: blocks CHOP induction under ER stress. CHO-K1 CHOP-promoter luciferase, tunicamycin-induced, 15-18 h. inhibition, % at 10 µM. 220,000 tested, 3.8% active. AID 2732;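 active = compounds that reduced the stress-induced luciferase reporter signal by more than about 70% of percent inhibition, limit read from the data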;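 note: 0% = tunicamycin plus vehicle and 100% = wells without tunicamycin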
CHOP UPR activ: activators of apoptotic arm of unfolded protein response (CHOP). CHO-CHOP luciferase reporter, UPR activation, luminescence; percent of tunicamycin response over DMSO baseline. activation, % at 10 µM. 330,000 tested, 0.34% active;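 active = at 10 µM dose, activation of 40% or more, normalized to positive control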;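 note: 100% = tunicamycin at 10 µg/mL and 0% = DMSO alone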
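assay system = CHO CHOP reporter cells | amount = 500 CHO-CHOP cells per well | buffer or medium = F12 with 10% FBS | incubation = 16-18 h cell attachment, then 6 h compound exposure, 37 °C | detection = luminescence read with Steady-Glo | read-out = percent activation relative to tunicamycin control | controls = tunicamycin high control, DMSO low control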
697 NFkB conf: lowers PMA/ionomycin-induced NF-kB signal in 697 B cells; 697 B-cell NF-kB luciferase, 16 h; shares compounds with 697 NFkB inh; AID 449746; 2,000 tested, 35% active; inhibition, % at 4 µM; in the data active = inhibition mostly above about 28%, no sharp cut-off; inactive = mostly below about 22%
The depositor's hits bear a star; i = inactive; / = not tested or not shown. The sample as a whole holds a higher share of hits than the screen did.

SMILES	Jurkat NFkB inh	XBP1 UPR activ	697 NFkB inh	CHOP inh	CHOP UPR activ	697 NFkB conf
COc1ccc(OC)c(NC(=O)c2cccc(NC(=O)c3ccccc3)c2)c1	-6.4	-3.1	13.4	/	-2.0	/
CC(C)(C)c1nc(SCC(=O)Nc2nc3c(s2)CCCC3)c2ccccc2n1	-31.4	10.6	i	53.7	0.7	i
CCN1C(=O)Nc2cccc3cccc1c23	-4.7	8.0	37.4*	/	-1.1	36.3*
O=C(Nc1ccc(/C=C/c2nc3ccccc3o2)cc1)c1cccc(C(F)(F)F)c1	-2.1	12.2	-326.8	92.9*	3.2	-214.7
Cc1cnc(NC(=O)c2cc3c(s2)CCCC3)s1	-147.8	-9.9	-328.1	64.9	-5.8	-359.5
O=C(Nc1ccc(O)cc1)c1c(O)c2c([nH]c1=O)CCCC2	-95.4	-0.1	-469.0	-34.9	6.5	-260.6
O=C(CNC(=O)c1cccc(OC(F)F)c1)OCC(=O)c1ccccc1	-9.3	-0.2	35.0*	13.8	1.6	4.2
CN(CC(=O)Nc1ccc(Cl)cc1)C(=O)CNC(=O)Cc1cccc2ccccc12	18.9	-0.2	13.2	/	0.6	/
O=C(CSc1nc2[nH]ncc2c(=O)[nH]1)NCCc1ccccc1	-11.5	-1.9	5.9	-9.2	0.0	/
COc1cc(CCC(=O)Nc2ccc(C)c(S(=O)(=O)N3CCCCCC3)c2)cc(OC)c1OC	16.3	-3.8	-18.4	/	2.2	/
NS(=O)(=O)c1ccc2nc(NC(=O)c3ccc4ncsc4c3)sc2c1	-5.6	-4.9	-5.0	/	3.7	/
COc1cccc(-c2nnc3sc(-c4ccccc4)nn23)c1	-17.1	2.3	-32.0	-28.9	1.4	/
O=C(NC1CCCCC1)C(c1ccccc1F)N(Cc1ccco1)C(=O)Cn1nnc2ccccc21 (configuration not stated)	4.6	-3.6	9.6	28.5	0.4	/
COc1ccc(-n2c(-c3ccc(Cl)cc3)c[n+]3c2CCc2ccccc2-3)cc1	21.4	-0.5	56.2*	-16.2	-1.6	91.6*
Nc1ccc2nc(-c3ccccc3)sc2c1	-113.3	-3.6	-344.2	62.7	-4.6	-179.3
Cc1ccc(C(=O)Nc2sc(C)c(-c3ccccc3)c2C(N)=O)cc1[N+](=O)[O-]	-19.9	-3.4	-415.1	12.2	-2.8	-98.7
Cc1cccc(C)c1N1CCN(c2nc(N(C)C)oc(=O)c2C#N)CC1	-0.6	-5.9	2.8	69.2	2.3	/
Cc1ccc(S(=O)(=O)c2cc3c(=O)n4ccccc4nc3n(Cc3ccco3)c2=N)cc1C	21.5	-1.4	40.5*	-17.6	2.7	0.0
CCOc1ccc2nc(-c3ccccc3)[nH]c2c1	-36.1	1.8	-298.1	/	2.3	-272.2
Cc1ccc(C)c(NC(=S)N(Cc2ccc(Cl)cc2)Cc2ccc(C(=O)O)cc2)c1	-0.7	-1.7	10.3	15.7	-2.4	/
O=C(Nc1ccc2ccccc2c1)C(c1ccccc1)C1CCCC1 (configuration not stated)	-8.8	0.0	-258.3	47.2	-3.1	-220.0
Cc1[nH]c(=O)c(C#N)c(C)c1Cl	-41.1	1.1	-39.1	21.5	-0.9	/
N#Cc1sc(=O)[nH]c1Cl	16.6	-0.7	41.6*	/	0.4	12.9
COc1ccc(CNC(=O)C2CCCN(c3ncnc4c3nc3n4CCCCC3)C2)cc1 (configuration not stated)	5.5	-2.9	-13.8	/	-1.6	/
CCOc1ccc(-n2c(-c3ccccc3)c[n+]3c2CCCCC3)cc1	17.4	1.3	62.6*	32.6	-2.2	63.8*
SMILES	Jurkat NFkB inh	XBP1 UPR activ	697 NFkB inh	CHOP inh	CHOP UPR activ	697 NFkB conf
CCOC(=O)c1ccc(N/C=C/C(=O)c2ccc(OC)c(OC)c2)cc1	11.5	3.7	5.3	62.3	0.4	/
Nc1nonc1-n1nnc(C(=O)N/N=C/c2ccccc2Br)c1CN1CCCC1	2.1	-5.3	8.3	/	-1.0	/
Oc1c(C(c2ccccc2)N2CCc3ccccc3C2)sc2ncnn12 (configuration not stated)	-6.0	-3.4	5.6	0.8	-2.1	/
CC1=C/C(=N\OS(=O)(=O)c2ccccc2)C(C(C)C)=CC1=O	/	/	/	54.8	/	/
CN1CCc2c(cc(O)c(O)c2Cl)C(c2cccc(Cl)c2)C1 (configuration not stated)	/	/	/	-14.7	/	/
COc1ccc(CNC(=O)CN2C(=O)NC3(CCCCCCC3)C2=O)cc1	1.7	-2.1	6.9	/	-1.8	/
O=C(NNc1nc(=O)c2cccnc2s1)c1ccccc1O	-11.2	1.7	-21.8	40.0	14.1	/
CCc1cc2c(-c3ccccc3)cc(=O)oc2cc1OC(C)C(=O)NCC1CCC(C(=O)O)CC1 (configuration not stated)	-12.0	-3.2	41.2*	/	-1.9	19.4
CCOC(=O)/C(=N/O)C1=NC(C)(C)Cc2cc(C)c(C)cc21	-13.4	-2.4	24.2	31.2	-0.5	/
Cc1ccc(C(=O)CSc2nnc(COc3cccc(C)c3)o2)cc1	-4.4	2.0	49.4*	39.1	-0.5	56.9*
CCOC(=O)CNC(=O)CSc1nnc(NC(=O)c2ccc(C)cc2)s1	35.1	-7.7	42.6*	32.7	-5.8	33.1*
CC(C)NS(=O)(=O)c1ccc2c(c1)NCC2	-0.4	-1.9	12.9	23.3	2.0	/
O=C(CC1SC(=Nc2ccc(OC(F)F)cc2)N(CCN2CCOCC2)C1=O)Nc1ccc(F)cc1F (configuration not stated)	-3.4	-1.6	3.0	26.5	-1.7	/
CC1CCCCC1NC1=NCCCS1 (configuration not stated)	-8.2	5.3	0.8	-2.9	-1.4	/
Cc1ccc2nc(C)c3c(c2c1)OC(C(C)(Cl)Br)C3 (configuration not stated)	17.9	-0.3	-42.0	32.3	0.3	/
Cc1ccc(CNC(=O)CSc2ncccn2)cc1	-1.5	1.9	-11.2	-30.3	1.9	/
CCCCCCCCNC(=O)c1ccc(C)cc1	-25.2	-2.4	79.7*	11.5	-1.7	-8.5
CCOC(=O)Cc1csc(NC(=S)NC(=O)c2ccc(Cl)cc2)n1	9.0	-0.6	44.8*	33.9	-2.0	76.2*
Fc1ccc(-c2nc(-c3cnccn3)no2)c(Cl)c1	-74.1	-5.8	-107.2	5.0	-2.2	/
CC(=O)c1c(C(C)=O)c(C)n(-c2cccc([N+](=O)[O-])c2)c1C	24.3	1.7	36.1*	7.1	2.4	12.2
Cc1ccc(/C=N/Nc2ccc(Cl)c(C(=O)O)c2)s1	-107.4	-1.5	-297.8	8.4	-0.1	-39.5
CCCCC(=O)Nc1nc2c(OC)ccc(OC)c2s1	-2.7	-1.4	35.7*	32.0	1.5	27.2
Cc1ccccc1-n1c(SCc2c(C)noc2C)nnc1-c1c[nH]c2ccccc12	-9.5	-1.1	40.0*	11.0	-1.5	40.9*
COc1ccc2nc(-c3ccc(F)cc3)sc2c1	-127.0	-7.2	-311.1	/	-6.0	-403.9
C/C(=N\NC(N)=O)C1CC(Cc2ccccc2)C(=O)O1 (configuration not stated)	10.7	0.3	-7.7	/	0.0	/
